Reference: the RNAGym collection of RNA variant scans (doi:10.1002/anie.201605470)

B1: Osa-1-4 twister ribozyme (parent)
chain: CCGCCUAACACUGCCAAUGCCGGUCCCAAGCCCGGAUAAAAGUGGAGGGGGCGG

Variants of: B1
Experiment: self-cleavage, relative activity (ratio to wild type); higher = more cleavage; co-transcriptional
Outline: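 The 48 positions downstream of the cleavage site in a DNA template for a 54-nucleotide Oryza sativa twister ribozyme carried 97 % wild-type base and 1 % of each other base. After in vitro transcription (2 h, 37 °C) with co-transcriptional self-cleavage, the RNA was reverse-transcribed with a template-switching oligonucleotide, PCR-amplified and deep-sequenced. Relative activity is the fraction cleaved, judged by reads with or without upstream sequence and normalised to wild type.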

In order of rising self-cleavage:
1. C31A U24G  0.01
2. C31A G30U  0.01
3. G30U U24G  0.01
4. C31A G42U  0.01
5. C31A G13C  0.01
6. C31A G13A  0.01
7. C32A G13A  0.01
8. C32A G13U  0.01
9. C32A G13C  0.01
10. G30U U37A  0.02
11. C31A U24A  0.02
12. C31A U24C  0.02
13. C31G G19C  0.02
14. C31G G42U  0.02
15. C31A G30A  0.02
16. C32A U24G  0.02
17. C31A U12C  0.02
18. G30U U24A  0.02
19. G30U U24C  0.02
20. C31A G42C  0.02
21. C31A G19C  0.02
22. C31A G19U  0.02
23. C31A G13U  0.02
24. C31A G22C  0.02
25. C32A G53C  0.02
26. C31A G47A  0.02
27. C31A G47C  0.02
28. C31A G47U  0.02
29. C31U G13C  0.02
30. C31U G30U  0.03
31. C31U G30A  0.03
32. C31U G30C  0.03
33. C31G G45C  0.03
34. C31G G45U  0.03
35. C32A G22C  0.03
36. C32A G47C  0.03
37. C31A G30C  0.03
38. C31G G47C  0.03
39. C31A U37A  0.03
40. C31G G49U  0.03
41. C31G G49C  0.03
42. C31A G42A  0.03
43. C31G G23U  0.03
44. C31G C33G  0.03
45. G30U G51U  0.03
46. G30U G51C  0.03
47. C31U G47C  0.03
48. C31A G34C  0.04
49. C31A G34U  0.04
50. C31G G13U  0.04
51. G30U U37G  0.04
52. G30U U37C  0.04
53. C31G G45A  0.04
54. C32A G47A  0.04
55. C32A G47U  0.04
56. G30U U43C  0.04
57. G30U U43G  0.04
58. G30U U43A  0.04
59. C31A G54A  0.04
60. C31A G54C  0.04
61. C31G G47U  0.04
62. C31G G47A  0.04
63. C31A U37C  0.04
64. C32A U24C  0.04
65. C31A U12G  0.04
66. C31A U12A  0.04
67. C31A G19A  0.04
68. C31A G22U  0.04
69. C31A G22A  0.04
70. C31A  0.04
71. C31G C33A  0.04
72. C31U G45C  0.04
73. C31U G45U  0.04
74. C31U G45A  0.04
75. C31U G48A  0.05
76. C31A G34A  0.05
77. C31G U12G  0.05
78. C31G G19U  0.05
79. C31G G42C  0.05
80. C31A G54U  0.05
81. C31A U37G  0.05
82. C31G G49A  0.05
83. C32A G53U  0.05
84. C31U G49C  0.05
85. G30U G51A  0.05
86. C31U G47A  0.05
87. C31U G47U  0.05
88. C31U G13U  0.05
89. C31A C52U  0.05
90. C31A C52A  0.05
91. C31A C52G  0.05
92. C31G U43C  0.06
93. C31U G51C  0.06
94. C31U C33G  0.06
95. C31G G13A  0.06
96. C31G G13C  0.06
97. C32A G54C  0.06
98. C32A G22U  0.06
99. C31G U12C  0.06
100. C31G G50U  0.06
101. C32A U24A  0.06
102. C32A G44A  0.06
103. C31G G23A  0.06
104. C31U G49A  0.06
105. C31U G49U  0.06
106. C31G C33U  0.06
107. C32A U18C  0.07
108. C31G G54C  0.07
109. C31G G50C  0.07
110. C32A G44C  0.07
111. C31U G22C  0.07
112. C31U C33A  0.08
113. C32A G22A  0.08
114. C31G U12A  0.08
115. C31G G19A  0.08
116. C32A G44U  0.08
117. C32A G53A  0.08
118. C31G G34U  0.08
119. C31U U43C  0.08
120. C31G U43G  0.09
121. C31G U37C  0.09
122. C31G U43A  0.1
123. C31G C52A  0.1
124. C31G G42A  0.1
125. C31G G54A  0.1
126. C32A C52A  0.1
127. C32A C52G  0.1
128. C31G G34C  0.1
129. C31U U43G  0.1
130. C32A G54A  0.11
131. C32A U18A  0.11
132. C31G G50A  0.11
133. C31G G23C  0.11
134. C31G G34A  0.11
135. C31G  0.11
136. C31G C52U  0.12
137. C31G U37A  0.12
138. C31U G51U  0.13
139. C31U G35C  0.14
140. C31G U37G  0.14
141. C31G C52G  0.15
142. C32A  0.15
143. C31U U43A  0.17
144. C32A G54U  0.18
145. C32A C52U  0.18
146. C32A U18G  0.19
147. C31G G54U  0.19
148. C31U G50C  0.26
149. C31U G54C  0.27
150. C31U G51A  0.29
151. C31U G44A  0.29
152. C31U G22U  0.3
153. C31U C33U  0.31
154. C31U G54A  0.32
155. C31U G54U  0.5
156. C31U G44U  0.51
157. C31U G22A  0.52
158. C31U G50U  0.6
159. C31U G44C  0.62
160. C31U G50A  0.64
161. C31U U37A  0.84
162. C31U G35U  0.85
163. C31U G35A  0.87
164. C31U G13A  0.89
165. C31U U37C  0.94
166. C31U  0.97
167. C31U U37G  1
